PAX8 inh HTS: PAX8 transcriptional activity inhibition; inhibition, % at 12.6 µM; actives 1.2% (n = 360,000); RMG-I TPO-luciferase reporter, SteadyGlo, 24 h;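 active = mean replicate inhibition at least 60% with every replicate also reaching 60%; inconclusive = only one of the two criteria is met; inactive = mean below 60% and not all replicates reaching 60%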;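 also: luciferase light reporting Pax8 driven TPO promoter activity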
EWS-Fli block: inhibitors of EWS/Fli oncoprotein transcriptional activity. A673 NR0B1-luciferase reporter, viability-normalised. inhibition, % at 12.6 µM. actives 0.67% (n = 350,000);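 active = mean inhibition of at least 50% after viability correction, with every replicate also passing that limit; inconclusive = mean reaches 50% but only one of two replicates passes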;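 also: firefly luciferase signal divided by Alamar Blue viability fluorescence both relative to DMSO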
F508del corr: CFTR F508del correction in bronchial cells; CFBE cells, YFP halide quenching; stimulated with forskolin plus potentiator P3; % fluorescence drop versus neutral controls; activity (quench increase), % at 7.58 µM; actives 0.36% (n = 350,000); AID 720511;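 active = mean added fluorescence quench of at least 8% versus neutral control, with both replicates also reaching 8%; inconclusive = only one of the mean or replicate conditions met; inactive = mean below 8% and not both replicates reaching 8%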;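 also: cells transiently co-express mutant CFTR-F508del with the halide-sensitive YFP; corrector assay measuring rescue of mutant channel to the surface after 24 h compound exposure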
PGC1a acetyl inh: lowers PGC1a acetylation signal in U2OS cells | AlphaScreen anti-acetyl-lysine; with virally co-expressed GCN5 acetyltransferase | AID 651687 | actives 0.17% (n = 350,000) | inhibition, % at 15.6 µM;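 active = every replicate shows inhibition of at least 40%; inconclusive = mean inhibition at least 40% but some replicate below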
FN deposit inh: fibronectin deposition inhibition; inhibition, % at 12.6 µM; AH1F fibroblasts, Alexa488-fibronectin deposition fluorescence, overnight; actives 0.086% (n = 350,000);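 active = mean inhibition across replicates of 30% or more, regardless of how many single replicates reach that level; inconclusive = mean under 30% yet at least half of replicates reach 30%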
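Material: AH1F fibroblast monolayer depositing Alexa488-labelled fibronectin into matrix / Amount: 10000 AH1F cells per well / Signal: fluorescence 485/525 nm / Medium: DMEM, 2% serum / Compound: single dose, pinned / Incubation: 1 h cell adhesion before compound, then overnight fibronectin incubation / Reagent: Alexa488-FN, 24 nM final / Read-out: inhibition of fibronectin deposition signal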
HIV Env fusion: HIV envelope-mediated fusion inhibition; inhibition, % at 12.3 µM; HeLa-JRFL Env/CEM21 cell fusion, luciferase; AID 651610; actives 1.1% (n = 360,000);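 active = mean replicate inhibition score of at least 50 and every replicate individually at or above 50; inconclusive = only one of the two criteria met; inactive = mean below 50 and not all replicates reaching 50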
Large screens that a line does not name were inactive; [ ] = another dose, or the depositor's remark. In the library only some 2.3% were active in any assay of this set; here they are far more common.

CCn1cc([N+](=O)[O-])c(C(=O)NCc2ccc3c(c2)OCO3)n1	PGC1a acetyl inh 42
CCC(C)(C)NC(=O)C(c1ccc(OC)cc1)N(Cc1ccco1)C(=O)CCC(=O)Nc1cc(C)on1 (stereo unspecified)	HIV Env fusion 33.9 (no result: EWS-Fli block, F508del corr)
C[C@@H]1CN([C@@H](C)CO)S(=O)(=O)c2ccc(C#CC3(O)CCCC3)cc2O[C@H]1CN(C)C(=O)c1ccccc1	none (no result: PAX8 inh HTS)
C=C(C(=O)c1ccccc1)C(NC(C)(C)C)c1ccccc1 (stereo unspecified)	PAX8 inh HTS 81 (no result: PGC1a acetyl inh)
CN(C)C(=O)c1cccc(-c2ccccc2[C@@H]2[C@@H](C#N)N(C(=O)C3CC3)[C@H]2CO)c1	PAX8 inh HTS 112 (no result: HIV Env fusion)
COc1cc(/C=N/NC(=O)CC2(C)OCCO2)cc(Br)c1O	none (no result: EWS-Fli block, F508del corr, PGC1a acetyl inh)
C/C=C1\COC(C(=O)NCc2ccncc2)(C(F)(F)F)C=C1C=C1CCCCC1 (stereo unspecified)	none
Oc1ccc(Br)c(CN2CCN(c3ncc(Cc4ccccc4)cn3)CC2)c1	none (no result: PGC1a acetyl inh)
O=C(C[C@H]1CC[C@@H]2[C@H](COC[C@H](O)CN2CCC(F)(F)F)O1)NCc1ccc(Oc2ccccc2)cc1	none
C[C@H]1CN([C@@H](C)CO)S(=O)(=O)c2ccc(C#Cc3ccccc3)cc2O[C@H]1CN(C)C(=O)CN(C)C	none (no result: PAX8 inh HTS)
C[C@H](NC(=O)c1ncn2c1c(=O)[nH]c1ccccc12)c1ccccc1	none (no result: PGC1a acetyl inh)
COc1cccc(S(=O)(=O)N(C)C[C@H]2Oc3cc(C4=CCCCC4)ccc3S(=O)(=O)N([C@H](C)CO)C[C@H]2C)c1	HIV Env fusion 69[16.7 µM] (no result: FN deposit inh)
C#CCN(C[C@@H]1[C@@H](OC(=O)NC2CC2)[C@@H](OC(=O)NC2CC2)CN(C(=O)OC(C)C)N1C(=O)OC(C)C)S(=O)(=O)c1ccc(C)cc1	none
CC(C)NC(=O)Nc1ccc2c(c1)C(=O)N([C@@H](C)CO)C[C@@H](C)[C@@H](CN(C)C(=O)Nc1ccc(F)cc1)OCCCC[C@@H](C)O2	HIV Env fusion 80[16.7 µM]
Cc1cc(O)c(C(=O)/C=C/c2cccc([N+](=O)[O-])c2)c(=O)o1	none
CN(Cc1ccccc1F)C(=O)c1ccc(NC(=O)CC2SC(N3CCCCC3)=NC2=O)cc1 (stereo unspecified)	none (no result: HIV Env fusion)
COc1ccc(C(=S)N2CCN(c3cccc(Cl)c3)CC2)c(OC)c1	EWS-Fli block 56, F508del corr inconclusive
CCn1cc(SCC(=O)NCc2ccc3c(c2)OCO3)c2ccccc21	HIV Env fusion 67 (no result: PGC1a acetyl inh)
Nc1ncnc(N2CCc3ccccc32)c1[N+](=O)[O-]	HIV Env fusion 67
COc1ccc(O)c(C(c2c(C)[nH][nH]c2=O)c2c(C)[nH][nH]c2=O)c1	PAX8 inh HTS 97
C[C@@H]1CN([C@@H](C)CO)C(=O)Cc2cc(NS(=O)(=O)c3cccs3)ccc2O[C@H]1CN(C)Cc1ccncc1	none (no result: FN deposit inh)
C[C@@H](NC(=O)C[C@H]1CC[C@@H]2[C@H](COC[C@H](O)CN2C(=O)Nc2cccc(F)c2)O1)c1ccccc1	none (no result: HIV Env fusion)
CCc1nc2c(c(=O)[nH]1)C1(CCCC1)Cc1ccccc1-2	none (no result: PAX8 inh HTS, EWS-Fli block, F508del corr)
COc1cccc(NC(=O)CN2C(=O)NC3(CCCCCC3)C2=O)c1	F508del corr 8.8
COc1ccc(S(=O)(=O)N[C@H]2C=C[C@H](CC(=O)NCCc3ccncc3)O[C@@H]2CO)cc1	none (no result: PAX8 inh HTS, EWS-Fli block, HIV Env fusion)
COc1ccc(/C=C/c2ccc3cccc(O)c3n2)c(OC)c1OC	FN deposit inh 35
CCC(=O)Nc1ccc2c(c1)C(=O)N(C)[C@@H]1CC[C@H](CC(=O)NC3CCCC3)O[C@H]1CO2	none (no result: FN deposit inh)
COc1cc(/C=C2\SC(=O)N(CC(=O)Nc3cccc(C)c3)C2=O)ccc1OC(C)C(=O)O (stereo unspecified)	none (no result: F508del corr)
COc1ccc(/C=C2/SC(=S)N(CCCC(=O)Nc3cccc(O)c3)C2=O)cc1	PAX8 inh HTS 77
CC1CCCC(NC(=O)COC(=O)c2ccccc2Sc2ccccc2C#N)C1C (stereo unspecified)	PAX8 inh HTS 133 (no result: HIV Env fusion)
C[C@@H]1CN([C@@H](C)CO)C(=O)c2cc(NC(=O)CCC(F)(F)F)ccc2O[C@@H](C)CCCCO[C@@H]1CN(C)Cc1ccccc1	none
C[C@H]1CN([C@@H](C)CO)C(=O)c2cccc(NC(=O)C3CCCCC3)c2O[C@H]1CN(C)S(C)(=O)=O	HIV Env fusion 62[16.7 µM] (no result: PGC1a acetyl inh)
COC(=O)c1ccc(OC)c(CSc2nnc(COc3ccc(Cl)cc3)o2)c1	HIV Env fusion 60 (no result: PAX8 inh HTS, EWS-Fli block, F508del corr)
CCOC(=O)C1=CCN(S(=O)(=O)c2ccc(C)cc2)C1c1ccccc1 (stereo unspecified)	none
C[C@H](CO)N1C[C@H](C)[C@H](CN(C)Cc2ccc(C(F)(F)F)cc2)OCCCC[C@H](C)Oc2ccc(NC(=O)c3ccccc3)cc2C1=O	PAX8 inh HTS 90 (no result: FN deposit inh)
O=C(Cc1ccccc1)Nc1ccccc1C(=O)N1CCCCC1	none
COc1cccc(C#Cc2cnc3c(c2)C(=O)N([C@H](C)CO)C[C@H](C)[C@@H](CN(C)C)O3)c1	none
O=C(C[C@H]1CC[C@@H]2[C@H](COC[C@H](O)CN2S(=O)(=O)c2ccccc2)O1)Nc1ccc(-c2ccccc2)cc1	PAX8 inh HTS 63 (no result: HIV Env fusion)
C[C@@H]1CCCCO[C@@H](CN(C)S(=O)(=O)c2ccc(Cl)cc2)[C@H](C)CN([C@@H](C)CO)C(=O)c2cc(NC(=O)Nc3ccc(F)cc3)ccc2O1	none
C[C@@H]1CCCCO[C@H](CN(C)C(=O)Cc2ccccc2)[C@@H](C)CN([C@@H](C)CO)C(=O)c2cc(NC(=O)Nc3ccc4c(c3)OCO4)ccc2O1	none (no result: FN deposit inh)
C[C@H]1CN(C)C(=O)c2cccc(N)c2O[C@H]1CN(C)C(=O)OC(C)(C)C	none (no result: PAX8 inh HTS, EWS-Fli block, F508del corr, PGC1a acetyl inh, HIV Env fusion)
CCCCN(C(C)=O)c1ccc2c(c1)C1CC2CCN1C(=O)OCc1ccccc1 (stereo unspecified)	HIV Env fusion 63
COC(=O)[C@@]1(Cc2ccc(F)cc2)[C@H]2c3cc(C(=O)N(C)C)n(CCO)c3C[C@H]2CN1C(=O)c1ccccc1	HIV Env fusion 80 (no result: PGC1a acetyl inh, FN deposit inh)

Screening results (PubChem)
